# Shown are actives, neighbours in structure and some others; about 3% of the full set was active somewhere.
# HIF activator: HIF pathway transcriptional activators, primary screen, cell-based, U2OS HRE-luciferase, luminescence; U2OS HRE-luciferase reporter; normalized: DMSO 0%, desferrioxamine 100%; activation, % at 7.5 µM (by protocol); actives 0.32% (n = 300,000);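 active = mean activation of at least 10% of the iron chelator positive control signal, with at least half of replicates also reaching 10%; inconclusive = mean and replicate majority disagree about reaching 10%; inactive = mean and most replicates under 10%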
# AI-2 QS mod: Vibrio harveyi AI-2 quorum sensing modulators, primary screen, JMH597 strain, luminescence/OD600 ratio; Vibrio harveyi JMH597 AI-2 luminescence/OD600 ratio, 9 h; active compounds read low; strain lacks LuxN and CqsS sensors; 0 = neutral-control median; activity change, % at 7.5 µM; actives 0.4% (n = 300,000); AID 2094, 2009; in the data active = activity change below about -75%, passing the limit was not always enough; inconclusive = no clear call, values can overlap the other calls;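 note: luminescence divided by OD600 gain over 9 h not by final OD600 alone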
# CendR NRP1 mod: modulators of CendR peptide binding to NRP-1, primary screen, biochemical, fluorescence polarization, uHTS; FAM-RPARPAR peptide binding to NRP-1; inhibition, % at 25 µM; actives 0.85% (n = 360,000); AID 602438, 2012;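 active = inhibition or corrected inhibition above about 18%, plus a signal ratio from 0.5 to 1.5, limit read from the data, passing the limit was not always enough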
# Target sequence (O14786 whole entry, looked up): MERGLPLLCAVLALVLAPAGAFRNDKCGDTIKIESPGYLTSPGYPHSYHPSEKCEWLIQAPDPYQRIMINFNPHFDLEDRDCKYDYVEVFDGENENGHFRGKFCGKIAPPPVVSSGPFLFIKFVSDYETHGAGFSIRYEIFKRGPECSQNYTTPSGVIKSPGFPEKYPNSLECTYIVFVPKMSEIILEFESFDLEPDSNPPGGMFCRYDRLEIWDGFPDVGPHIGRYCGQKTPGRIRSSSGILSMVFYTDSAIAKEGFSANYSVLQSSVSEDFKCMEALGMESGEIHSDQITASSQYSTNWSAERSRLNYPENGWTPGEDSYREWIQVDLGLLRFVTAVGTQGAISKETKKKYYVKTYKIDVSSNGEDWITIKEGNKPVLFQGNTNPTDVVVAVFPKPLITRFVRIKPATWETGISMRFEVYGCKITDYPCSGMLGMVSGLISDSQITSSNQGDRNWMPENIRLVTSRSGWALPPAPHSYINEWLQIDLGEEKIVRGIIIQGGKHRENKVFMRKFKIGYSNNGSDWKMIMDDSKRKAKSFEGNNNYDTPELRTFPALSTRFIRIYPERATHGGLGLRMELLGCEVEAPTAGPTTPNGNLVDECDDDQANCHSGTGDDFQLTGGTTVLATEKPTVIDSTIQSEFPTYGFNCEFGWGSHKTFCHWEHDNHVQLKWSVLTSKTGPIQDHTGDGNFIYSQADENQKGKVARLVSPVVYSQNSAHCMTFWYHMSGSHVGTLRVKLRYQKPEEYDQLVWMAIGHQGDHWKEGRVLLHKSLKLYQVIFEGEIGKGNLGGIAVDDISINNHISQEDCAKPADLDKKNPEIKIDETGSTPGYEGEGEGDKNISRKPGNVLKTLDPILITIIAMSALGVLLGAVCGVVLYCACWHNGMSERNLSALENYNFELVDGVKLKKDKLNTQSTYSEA
# V-ATPase pH: regulators of yeast V-ATPase proton pumping, primary screen, pHLuorin cytosolic pH fluorescence | S. cerevisiae | response, % at 10 µM | actives 0.37% (n = 350,000) | AID 504577, 2011; in the data active = response mostly above about 7.3%, no sharp cut-off; inactive = mostly below about 5.4%; note: actives read high
# Yeast superoxide: reduction of superoxide in aged yeast, primary screen, HTS. superoxide response (% of plate mean), % at 10 µM. actives 0.18% (n = 330,000). S. cerevisiae aged cells, superoxide DHE fluorescence; active compounds read low;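 active = superoxide response under a set limit, about three screen SD below normal, cut at about 65% in these data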;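 note: yeast aged for seven days with compound at 30 °C before DHE staining; 100% = average MFI of all compound-treated wells on the plate with controls excluded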
# T cruzi inh: inhibitors of intracellular T. cruzi growth, primary screen, luminescence, NIH3T3 host cells. T. cruzi beta-gal in NIH3T3, 90 h. inhibition, % (test concentration not listed). actives 1.4% (n = 300,000);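 active = mean inhibition across valid replicates above about 55%, limit read from the data; inconclusive = mean below that limit but half or more replicates reach it; inactive = mean below it, under half of replicates reach it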;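 note: signal also drops with host cell toxicity which is not excluded here; 0% = plate median of DMSO wells and 100% = zero luminescence signal; higher percent means less beta-gal luminescence so fewer parasites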
#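 Material: NIH/3T3 host cells with β-galactosidase reporter T. cruzi; Input: 5,000 host fibroblasts per well; Medium: DMEM, 2% fetal bovine serum; Compound: 50 nL DMSO compound solution per well; Schedule: 3 h host attachment, then at least 90 h co-culture; Detection: luminescent β-galactosidase signal after 60 min lysis.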
# JMH597 growth: Vibrio harveyi growth inhibition, confirmation, counter-screen for AI-2 quorum sensing project, JMH597 strain, OD600 absorbance; shares compounds with AI-2 QS mod; 9 h; lacks LuxN and CqsS sensors; actives 1% (n = 750); growth inhibition, % at 7.5 µM; AID 2726, 2010;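 active = every replicate shows growth inhibition above 50%; inconclusive = at least half, but not all, replicates pass that cutoff; inactive = fewer than half of replicates pass it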
# BB721 const-QS lum: luminescence inhibition in constitutive-on V. harveyi, confirmation, counter-screen for LuxS inhibitor project, strain BB721, luminescence readout; Vibrio harveyi BB721 luminescence, 9 h; actives 95% (n = 750); AID 2727, 2010; shares compounds with AI-2 QS mod; inhibition, % at 7.5 µM;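 active = inhibition above about 80% in every replicate, not just on average, limit read from the data; inconclusive = at least half of replicates past the limit, but not all; inactive = fewer than half of replicates past the limit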
# BB721 growth: growth inhibition of V. harveyi BB721, confirmation, cytotoxicity control for AI-2 quorum sensing inhibitors, strain BB721, absorbance OD600; shares compounds with AI-2 QS mod; Vibrio harveyi BB721 growth, 9 h; growth inhibition, % at 7.5 µM; actives 3% (n = 750);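 active = every replicate shows growth inhibition above 50%; inconclusive = at least half but not all replicates above 50% inhibition; inactive = under half of replicates above 50% inhibition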
# JMH597 AI-2 mod: Vibrio harveyi AI-2 signaling luminescence modulation – JMH597 strain, confirmation; shares compounds with AI-2 QS mod; Vibrio harveyi JMH597 AI-2 quorum sensing luminescence, 9 h; luxN and CqsS knockout, AI-2 only; inhibition, % at 7.5 µM; actives 97% (n = 750);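 active = every replicate shows more than 75% inhibition of signal versus neutral control wells; inconclusive = half to three quarters of replicates exceed 75% inhibition; inactive = fewer than half of replicates exceed 75% inhibition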
# Numbers without * were called inactive; ? = inconclusive; / = no result shown.
SMILES,HIF activator,AI-2 QS mod,CendR NRP1 mod,V-ATPase pH,Yeast superoxide,T cruzi inh,JMH597 growth,BB721 const-QS lum,BB721 growth,JMH597 AI-2 mod
CN(Cc1nccs1)C(=O)c1cc(COc2cccc3cnccc23)on1,0,-94*,-4,0,98,-23,27,97*,26,99*
COC(=O)C1C2C=CC3(CN(Cc4ccco4)C(=O)C13)O2 (centres undefined),0,5,-2,4,98,-11,/,/,/,/
O=C(CCN1C(=O)/C(=C\c2cccc(Br)c2)SC1=S)NCCCN1CCOCC1,0,16,0,3,108,18,/,/,/,/
CCCn1nnnc1SCC(=O)N1CCCC1,0,-2,-4,-1,111,-5,/,/,/,/
Cc1cccc(NS(=O)(=O)c2ccc(Oc3ccccc3)cc2)n1,-1,-89*,6,0,95,2,25,11,-20,96*
CCOc1ccc(NC(=O)CN2C(=O)NC(C)(c3ccc(OC(F)F)cc3)C2=O)cc1 (centres undefined),0,-93*,8,6,121,11,41,94*,57*,96*
Fc1ccc(OCc2cc(-c3ccccc3)no2)cc1,4,-95*,10,6,98,1,31,98*,33,98*
O=C(COc1cccc(C(F)(F)F)c1)Nc1ccc2[nH]ncc2c1,-1,-79*,-9,0,96,-11,11,87*,2,91*
CCCCn1nnc(NC(=O)CCC)n1,0,24,0,1,93,0,/,/,/,/
O=C(/C=C/c1ccccc1[N+](=O)[O-])Oc1ccccc1,0,-81*,/,/,106,-6,-9,79*,14,88*
c1ccc(CN=C(NCc2ccccc2)NCc2ccccc2)cc1,/,/,13,-2,/,/,/,/,/,/
Cc1ccc(CNC(=O)/C=C/c2ccc(Br)o2)cc1,0,-94*,8,0,106,0,23,99*,?,99*
O=C1CC(c2ccccc2)Oc2cc(O)cc(O)c21 (centres undefined),1,24,2,0,91,-26,/,/,/,/
CN(C)S(=O)(=O)c1ccc(NC(=O)C2COc3ccccc3O2)cc1 (centres undefined),0,-89*,-2,0,105,-13,12,96*,-3,98*
Cc1cccc(OCc2cc(-c3ccccc3)no2)c1C,1,-96*,11,1,96,-12,25,99*,33,99*
CCCOc1cccc(-c2nn(-c3ccccc3)cc2/C=C(\C#N)C(=O)NCCCn2ccnc2)c1,-1,21,-96,4,111,31,/,/,/,/
Cc1ccccc1Nc1nn2c(=O)c3ccc(C(=O)N4CCCC(C)C4)cc3nc2s1 (centres undefined),/,/,-11,/,/,/,/,/,/,/
Cc1cc(-c2ccccc2)nc2cc(C(N)=O)nn12,0,-5,11,3,109,-15,/,/,/,/
CC(C)(C)NC(=O)NC(=O)CSc1cccc(C(F)(F)F)c1,0,15,-2,6,111,-1,/,/,/,/
c1cncc(CSc2nnc3ccc(-c4ccco4)nn23)c1,-1,16,4,7,106,-9,/,/,/,/
O=C(/C=C/c1ccccc1Cl)NCc1ccccc1,1,-94*,16,-2,83,12,4,98*,17,99*
